Test results as given in ChEMBL document CHEMBL1143707, “7-Arylpiperazinylalkyl and 7-tetrahydroisoquinolinylalkyl derivatives of 8-alkoxy-purine-2,6-dione and some of their purine-2,6,8-trione analogs as 5-HT(1A), 5-HT(2A), and 5-HT(7) serotonin receptor ligands” (Bioorg Med Chem, 2007).

What was measured:
[1] = molecular target: T1, 5-hydroxytryptamine receptor 1A (Rattus norvegicus, UniProt P19327); assay: Displacement of [3H]8-OH-DPAT from rat brain 5HT1A receptor
T1 sequence (P19327 whole entry): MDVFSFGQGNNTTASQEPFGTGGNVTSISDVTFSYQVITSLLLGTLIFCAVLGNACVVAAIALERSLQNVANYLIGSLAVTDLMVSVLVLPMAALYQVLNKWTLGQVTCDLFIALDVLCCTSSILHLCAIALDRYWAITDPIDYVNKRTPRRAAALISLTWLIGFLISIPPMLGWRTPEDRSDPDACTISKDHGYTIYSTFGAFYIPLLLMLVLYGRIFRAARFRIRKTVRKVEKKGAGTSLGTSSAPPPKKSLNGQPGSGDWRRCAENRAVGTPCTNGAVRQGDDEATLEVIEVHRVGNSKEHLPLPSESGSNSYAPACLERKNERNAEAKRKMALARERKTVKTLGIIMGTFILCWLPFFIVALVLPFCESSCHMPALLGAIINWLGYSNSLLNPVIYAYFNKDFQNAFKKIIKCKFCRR
In short: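 Rat hippocampal membranes; 1 nM [3H]-8-OH-DPAT; nonspecific binding with 10 μM 5-HT; 8–10 competitor concentrations in triplicate, ≥3 experiments; GF/B filtration, ice-cold buffer washes, scintillation counting; Ki by nonlinear regression with Cheng–Prusoff.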

[2] = molecular target: 5-hydroxytryptamine receptor 2A (Rattus norvegicus, UniProt P14842); assay: Displacement of [3H]ketanserin from rat brain 5HT2A receptor
In short: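 Rat brain membranes; 0.6 nM [3H]-ketanserin; nonspecific binding with 1 μM methysergide; 8–10 competitor concentrations in triplicate, ≥3 experiments; GF/B filtration, scintillation counting; Ki via Cheng–Prusoff.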

[3] = molecular target: 5-hydroxytryptamine receptor 7 (Rattus norvegicus, UniProt P32305); assay: Displacement of [3H]5CT from 5HT7 receptor in Wistar rat hyphalamic membrane; type: cell membranes
Mus musculus [4] = assay: Effect on compound induced hypothermia in Swiss Albino mouse at 10 mg/kg, ip in presence of 0.1 mg/kg WAY 100635 after 60 mins relative to control; type: functional
In short: (§1)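 Male Albino Swiss mice; WAY 100635 0.1 mg/kg sc (in distilled water) 15 min before ip compound (1% Tween 80); rectal temperature at 30 and 60 min after compound; Δt from basal; n = 8/group; mean ± SEM.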

Mus musculus [5] = assay: Decrease in body temperature in Swiss Albino mouse at 5 mg/kg, ip administered 30 mins before the test measured after 30 mins relative to control; type: functional; details: route intraperitoneal
In short: (§2)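 Male Albino Swiss mice (24-28 g) given compound ip in 1% aqueous Tween 80 (10 mL/kg); rectal temperature read at 30, 60, 90 and 120 min post-dose; Δt versus basal temperature taken at start (initial ~36.0 °C); n = 8/group; mean ± SEM.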

Mus musculus [6] = assay: Decrease in body temperature in Swiss Albino mouse at 5 mg/kg, ip administered 30 mins before the test measured after 60 mins relative to control; type: functional; details: route intraperitoneal; in short: as §2
Mus musculus [7] = assay: Decrease in body temperature in Swiss Albino mouse at 5 mg/kg, ip administered 30 mins before the test measured after 90 mins relative to control; type: functional; details: route intraperitoneal; in short: as §2
Mus musculus [8] = assay: Decrease in body temperature in Swiss Albino mouse at 5 mg/kg, ip administered 30 mins before the test measured after 120 mins relative to control; type: functional; details: route intraperitoneal; in short: as §2
Mus musculus [9] = assay: Effect on body temperature in Swiss Albino mouse assessed as decrease at 10 mg/kg, ip after 30 mins relative to initial temperature; type: functional; details: route intraperitoneal; in short: as §2
Mus musculus [10] = assay: Effect on body temperature in Swiss Albino mouse assessed as decrease at 10 mg/kg, ip after 60 mins relative to initial temperature; type: functional; details: route intraperitoneal; in short: as §2
Mus musculus [11] = assay: Effect on body temperature in Swiss Albino mouse assessed as decrease at 10 mg/kg, ip after 90 mins relative to initial temperature; type: functional; details: route intraperitoneal; in short: as §2
Mus musculus [12] = assay: Effect on body temperature in Swiss Albino mouse assessed as decrease at 10 mg/kg, ip after 120 mins relative to initial temperature; type: functional; details: route intraperitoneal; in short: as §2
Mus musculus [13] = assay: Effect on compound induced hypothermia in Swiss Albino mouse at 10 mg/kg, ip in presence of 0.1 mg/kg WAY 100635 after 30 mins relative to control; type: functional; in short: as §1

5-hydroxytryptamine receptor 7, sequence (P32305 whole entry): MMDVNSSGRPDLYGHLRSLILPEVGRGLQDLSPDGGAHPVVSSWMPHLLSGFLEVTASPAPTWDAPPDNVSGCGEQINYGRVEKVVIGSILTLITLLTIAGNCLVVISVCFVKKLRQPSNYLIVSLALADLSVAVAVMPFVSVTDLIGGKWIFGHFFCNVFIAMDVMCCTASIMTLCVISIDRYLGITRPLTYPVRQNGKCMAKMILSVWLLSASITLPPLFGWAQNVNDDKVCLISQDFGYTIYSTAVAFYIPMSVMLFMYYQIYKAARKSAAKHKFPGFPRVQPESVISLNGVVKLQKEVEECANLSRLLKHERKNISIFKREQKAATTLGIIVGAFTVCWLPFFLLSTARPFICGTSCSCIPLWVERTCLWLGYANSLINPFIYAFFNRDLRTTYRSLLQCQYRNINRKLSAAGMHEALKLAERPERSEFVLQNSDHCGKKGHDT
5-hydroxytryptamine receptor 2A, sequence (P14842 whole entry): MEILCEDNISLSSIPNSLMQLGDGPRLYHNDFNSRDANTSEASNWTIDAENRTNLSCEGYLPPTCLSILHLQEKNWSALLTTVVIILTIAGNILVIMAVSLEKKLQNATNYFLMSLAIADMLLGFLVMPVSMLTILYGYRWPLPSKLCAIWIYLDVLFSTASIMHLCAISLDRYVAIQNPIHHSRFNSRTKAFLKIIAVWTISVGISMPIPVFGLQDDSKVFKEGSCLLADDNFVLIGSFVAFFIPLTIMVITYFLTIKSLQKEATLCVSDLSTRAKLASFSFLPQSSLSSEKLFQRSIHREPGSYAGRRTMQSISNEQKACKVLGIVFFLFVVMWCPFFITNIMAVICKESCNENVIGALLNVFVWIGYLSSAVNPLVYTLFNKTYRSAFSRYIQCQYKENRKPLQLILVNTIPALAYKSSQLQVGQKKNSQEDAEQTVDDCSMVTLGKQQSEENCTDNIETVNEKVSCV

| Ki [1] | Ki [2] | Ki [3] | SMILES | further results |
| --- | --- | --- | --- | --- |
| 6320 nM | 7960 nM | 16500 nM | Cn1c(=O)c2c([nH]c(=O)n2CCCN2CCc3ccccc3C2)n(C)c1=O |  |
| 15 nM | 28 nM | 125 nM | CCCOc1nc2c(c(=O)n(C)c(=O)n2C)n1CCCCN1CCN(c2cccc(Cl)c2)CC1 | Activity (Mus musculus [4]): -0.9 °C; Activity (Mus musculus [5]): -0.7 °C; Activity (Mus musculus [6]): -0.6 °C; Activity (Mus musculus [7]): -0.6 °C; Activity (Mus musculus [8]): -0.2 °C; Activity (Mus musculus [9]): -1.7 °C; Activity (Mus musculus [10]): -1.1 °C; Activity (Mus musculus [11]): -1.1 °C; Activity (Mus musculus [12]): -1.1 °C; Activity (Mus musculus [13]): -1.4 °C |
| 19 nM | 150 nM | 160 nM | CCCOc1nc2c(c(=O)n(C)c(=O)n2C)n1CCCCN1CCN(c2ccccc2OC)CC1 |  |
| 1500 nM | 560 nM | 1820 nM | Cn1c(=O)c2c([nH]c(=O)n2CCCCN2CCN(c3ccccc3)CC2)n(C)c1=O |  |
| 430 nM | 1930 nM | 83 nM | CCOc1nc2c(c(=O)n(C)c(=O)n2C)n1CCCCN1CCc2ccccc2C1 |  |
| 260 nM | 60 nM | 3670 nM | Cn1c(=O)c2c([nH]c(=O)n2CCCCN2CCN(c3cccc(Cl)c3)CC2)n(C)c1=O |  |
| 4210 nM | 230 nM | 13900 nM | Cn1c(=O)c2c([nH]c(=O)n2CCCN2CCN(c3ccccc3)CC2)n(C)c1=O |  |
| 1110 nM | 58 nM | 1880 nM | Cn1c(=O)c2c([nH]c(=O)n2CCCN2CCN(c3cccc(Cl)c3)CC2)n(C)c1=O |  |
| 130 nM | 57 nM | 680 nM | CCCOc1nc2c(c(=O)n(C)c(=O)n2C)n1CCCCN1CCN(c2ccccc2)CC1 |  |
| 288 nM | 25 nM | 267 nM | CCCOc1nc2c(c(=O)n(C)c(=O)n2C)n1CCCN1CCN(c2cccc(Cl)c2)CC1 |  |
| 800 nM | 51 nM | 980 nM | CCCOc1nc2c(c(=O)n(C)c(=O)n2C)n1CCCN1CCN(c2ccccc2)CC1 |  |
